Screens: PubChem BioAssay, Sanford-Burnham Center for Chemical Genomics
STEP block: STEP (human) phosphatase inhibition | recombinant STEP, OMFP fluorogenic substrate, fluorescence | inhibition, % at 20 µM | hit rate 0.25% among 360,000 | AID 588621;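 active = inhibition at 20 µM, scaled per plate between control wells, above about 37%, limit read from the data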
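Also added – OMFP at 25 µM · Test system – STEP tyrosine phosphatase · Technique – FITC-channel fluorescence of OMFP product · Schedule – 20 min at room temperature, dark · Evaluation – control-normalized % inhibition with plate pattern correction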
LMPTP inh: LMPTP (human) inhibition | recombinant LMPTP-A, OMFP fluorogenic substrate, fluorescence intensity | inhibition, % at 20 µM | hit rate 0.22% among 360,000;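 active = compounds that cut the enzyme signal by at least half of the control window in the single-dose screen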
Target sequence (P24666 whole entry, looked up): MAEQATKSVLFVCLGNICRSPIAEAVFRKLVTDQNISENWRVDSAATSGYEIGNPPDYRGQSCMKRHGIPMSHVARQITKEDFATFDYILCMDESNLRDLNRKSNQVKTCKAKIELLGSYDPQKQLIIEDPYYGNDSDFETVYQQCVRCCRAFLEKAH
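Assay system: LMPTP-A, protein tyrosine phosphatase of low molecular weight / Medium: pH 6.0 Bis-Tris buffer with DTT and Triton X-100 / Schedule: 50 min enzyme reaction at room temperature, protected from light / Measured by: endpoint fluorescence intensity from OMFP dephosphorylation / Read-out basis: % inhibition relative to no-enzyme and uninhibited control wells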
SUMO1-SIM PPI: modulators of human SUMO1-mediated protein-protein interactions; inhibition, % at 20 µM; SUMO1 binding to a labelled peptide, TR-FRET, 1 h; hit rate 0.33% among 360,000; in the data active = inhibition above about 37%
Target sequence (P63165 whole entry, looked up): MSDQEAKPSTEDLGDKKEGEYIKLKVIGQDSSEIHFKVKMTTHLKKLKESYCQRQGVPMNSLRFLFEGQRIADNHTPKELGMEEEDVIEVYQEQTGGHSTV
Scp-1 inhibitor: Scp-1 (human) phosphatase inhibition | Q9GZU7 | Recombinant Scp1, phosphopeptide, malachite green phosphate absorbance | inhibition, % at 20 µM | hit rate 0.88% among 340,000 | AID 493091;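 active = inhibition above about 50% at 20 µM, limit read from the data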
Target sequence (Q9GZU7 76-261 limits assumed): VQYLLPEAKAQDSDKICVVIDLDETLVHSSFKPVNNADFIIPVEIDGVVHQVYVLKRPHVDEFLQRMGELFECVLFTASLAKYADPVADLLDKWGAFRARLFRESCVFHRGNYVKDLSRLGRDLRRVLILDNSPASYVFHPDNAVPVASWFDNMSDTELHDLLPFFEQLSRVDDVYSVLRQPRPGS
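Assay system: SCP-1 catalytic fragment, aa 76-261 | Buffer or medium: Tris acetate buffer pH 5.5 with MgCl2 and Tween-20 | Compound: One concentration, 20 µM, with 1.0% DMSO | Also added: Phospho 17-mer peptide substrate | Signal: Absorbance at 630 nm | Incubation: 45 min enzyme reaction at room temperature | Measure: % inhibition of SCP-1 phosphate liberation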
DNMT1 inh: blocks human DNA methyltransferase DNMT1. inhibition (reported as % activation of signal), % at 10 µM. DNMT1 molecular beacon, Hinp1I cleavage, fluorescence. AID 588458. P26358. hit rate 0.83% among 360,000; in the data active = inhibition above about 50%
Scp1 confirm: Scp-1 (human) inhibition, single-dose confirmed; inhibition, % at 20 µM; shares compounds with Scp-1 inhibitor; hit rate 61% among 2,500; recombinant SCP-1 catalytic domain, phosphate release, malachite green absorbance
Scp-1 MG ctr: interferes with malachite green readout, flagging false Scp-1 hits. shares compounds with Scp-1 inhibitor. Colorimetric interference counterscreen, malachite green absorbance 630 nm. apparent inhibition (interference), % at 20 µM. 2,500 tested, under 10 active. AID 540313;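 also: compounds added after enzyme reaction finished so only phosphate colour detection is probed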
Scp-1 Tm shift: Scp-1 (human) binding by thermal shift. AID 540329. thermal shift relative to vanadate control, % at 40 µM. shares compounds with Scp-1 inhibitor. Recombinant SCP1, Sypro Orange thermal shift Tm. hit rate 25% among 1,500;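 active = substances whose mean melting-temperature shift, as a percentage of the reference inhibitor's shift, reaches about 5.3%, limit read from the data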
Large screens that a line does not name were inactive (follow-up assays come after a bar, where shown). Sampled rows, rich in hits. Any-hit rate of the full collection: about 1.7%.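 The calls were made as follows, unless noted: active = inhibition of at least 30% at 20 µM; inactive = the rest.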

CCOC(=O)NN1C(=O)c2ccccc2NC1(C)C	Scp-1 inhibitor 72.4 | Scp1 confirm inactive | Scp-1 MG ctr inactive
Cc1ccc(C(=O)C(C)OC(=O)c2nc(Cl)ccc2Cl)cc1 (stereo not drawn)	none
O=C(N/N=C/c1cccc(Br)c1)c1ccc(Br)cc1	LMPTP inh 59.7, Scp-1 inhibitor 103.7 | Scp1 confirm 75.8 | Scp-1 MG ctr inactive | Scp-1 Tm shift inactive
CC1=CC(=O)c2ccccc2C1=O	none
O=C(CC1OC(=O)c2ccccc21)NNC(=O)c1ccc(F)cc1 (stereo not drawn)	none | Scp1 confirm inactive | Scp-1 MG ctr inactive
COCCNC(=O)CSc1nc2scc(-c3ccccc3)c2c(=O)[nH]1	none
O=C(CCC(C(=O)c1ccccc1)c1ccccc1)c1ccccc1 (stereo not drawn)	none (no result: Scp-1 inhibitor)
CCN1CCN(C(=O)C(C)Sc2nnc3nc(C)cc(C)n23)CC1 (stereo not drawn)	none
COc1ccc(/C=C/C(=O)OCC(=O)NCc2ccco2)cc1OC	Scp-1 inhibitor 52.2 | Scp1 confirm 59.0 | Scp-1 MG ctr inactive | Scp-1 Tm shift inactive
CCOC(=O)N1CCC(N2CC34C=CC(O3)C(C(=O)Nc3ccc(F)cc3)C4C2=O)CC1 (stereo not drawn)	Scp-1 inhibitor 90 | Scp1 confirm inactive | Scp-1 MG ctr inactive
COc1ccc(NC(=O)CN2C(=O)C(c3ccccc3)=NC23CCCCCC3)cc1	Scp-1 inhibitor 59 | Scp1 confirm inactive | Scp-1 MG ctr inactive
CC(C)NC(=O)N(C)C[C@H]1Oc2ccc(NC(=O)c3ccncc3)cc2C(=O)N([C@H](C)CO)C[C@@H]1C	Scp-1 inhibitor 73.4 | Scp1 confirm inactive | Scp-1 MG ctr inactive
COCCN(C(=O)COC(=O)CCC1CCCCC1)c1c(N)n(Cc2ccccc2)c(=O)[nH]c1=O	none (no result: Scp-1 inhibitor)
O=C1OC(/C=C/c2ccccc2)=NC/1=C/C=C/c1ccccc1	Scp-1 inhibitor 70 | Scp1 confirm inactive | Scp-1 MG ctr inactive
N#CCCN(/N=C/c1cccnc1)C1=NS(=O)(=O)c2ccccc21	none
CCCS(=O)(=O)NC(=O)C1(C)CCCN(C(=O)c2oc3ccccc3c2C)C1 (stereo not drawn)	none (no result: Scp-1 inhibitor)
COc1ccc(OC)c(S(=O)(=O)N2CCC(C(=O)NCC3CCCO3)CC2)c1 (stereo not drawn)	Scp-1 inhibitor 92 | Scp1 confirm inactive | Scp-1 MG ctr inactive
Cc1ccc(CC(=O)Nc2cccc(C(=O)Nc3c(C)n(C)n(-c4ccccc4)c3=O)c2)cc1C	none (no result: Scp-1 inhibitor)
O=C(CSc1ccsc1[N+](=O)[O-])N1CCN(c2ccccc2)CC1	Scp-1 inhibitor 63.7 | Scp1 confirm 75.8 | Scp-1 MG ctr inactive | Scp-1 Tm shift inactive
Cc1cccc(NC(=O)COc2ccc(/C=C\c3[nH]c(=O)[nH]c(=O)c3[N+](=O)[O-])cc2)c1	LMPTP inh 55, Scp-1 inhibitor 79 | Scp1 confirm 74 | Scp-1 MG ctr inactive | Scp-1 Tm shift 5.5
CC(=O)OCCCn1c(C)[n+](C)c2cc(Cl)c(Cl)cc21	Scp-1 inhibitor 72.6 | Scp1 confirm inactive | Scp-1 MG ctr inactive
COc1ccc(/C=C(\C#N)C(=O)NCCc2ccccc2)cc1OCc1ccccc1	none
N#CC1(NC(=O)COC(=O)c2cccc(-n3cnnn3)c2)CCCCC1	none
CCc1nnc(NC(=O)c2ccc(-c3ccc([N+](=O)[O-])cc3Cl)o2)s1	none
O=C(Cc1cccs1)Nc1nncs1	none
COc1ccc(OC)c(C2NC(=S)NC(C)=C2C(=O)Nc2ccccn2)c1 (stereo not drawn)	none
CC(=O)Nc1ccc(S(=O)(=O)N(C)CC(=O)N/N=C/c2ccncc2)cc1	none
